From PubChem BioAssay AID1496 (Sanford-Burnham Center for Chemical Genomics, 2009)
About 990 (0.45%) of roughly 220,000 compounds were called active.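 The calls were made as follows: active = inhibition over about 50% at 20 µM in the single-dose screen (limit read from the data); inactive = the rest.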 This excerpt belongs to a sample that is enriched for actives.

target: Runt-related transcription factor 1 (Homo sapiens) + Core-binding factor subunit beta (Homo sapiens) (UniProt Q01196+Q13951); assay: inhibitors of RUNX1 Runt–CBFb binding, primary screen, biochemical, FRET, Cerulean-Runt, Venus-CBFb, uHTS (AID 1496); details: Cerulean-Runt/Venus-CBFb FRET ratio 530/480, 1 h; at 20 µM; hits give high values;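 also: 0% = DMSO wells and 100% = excess unlabeled CBFb competitor control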
Method in brief: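 Assay system: Cerulean-Runt domain / Medium: Tris 50 mM pH 7.5, KCl, K2SO4, 0.01% BSA / Timing: protein complex preformed 1 h, compound exposure 1 h, room temperature, dark / Measured by: FRET, excitation 422 nm, emission at 530 and 480 nm / Evaluation: loss of energy transfer signal / Control set: 5 µM unlabeled CBFb as full-inhibition high control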

Chain of Runt-related transcription factor 1 (Homo sapiens) + Core-binding factor subunit beta (Homo sapiens) (Q01196 whole entry, looked up, the tested form may be a part): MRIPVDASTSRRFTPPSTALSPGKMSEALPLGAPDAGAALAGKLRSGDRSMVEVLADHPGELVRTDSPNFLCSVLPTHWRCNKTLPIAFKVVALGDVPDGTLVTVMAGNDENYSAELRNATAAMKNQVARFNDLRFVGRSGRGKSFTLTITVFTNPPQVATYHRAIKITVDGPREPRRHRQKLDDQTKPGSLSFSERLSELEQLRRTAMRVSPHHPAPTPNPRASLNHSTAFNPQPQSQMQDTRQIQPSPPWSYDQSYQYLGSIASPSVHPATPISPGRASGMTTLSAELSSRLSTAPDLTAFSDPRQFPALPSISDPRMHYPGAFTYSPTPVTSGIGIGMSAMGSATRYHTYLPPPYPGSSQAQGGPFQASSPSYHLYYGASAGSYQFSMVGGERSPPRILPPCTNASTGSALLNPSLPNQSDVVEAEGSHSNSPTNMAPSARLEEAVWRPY
Chain of Runt-related transcription factor 1 (Homo sapiens) + Core-binding factor subunit beta (Homo sapiens) (Q13951 whole entry, looked up, the tested form may be a part): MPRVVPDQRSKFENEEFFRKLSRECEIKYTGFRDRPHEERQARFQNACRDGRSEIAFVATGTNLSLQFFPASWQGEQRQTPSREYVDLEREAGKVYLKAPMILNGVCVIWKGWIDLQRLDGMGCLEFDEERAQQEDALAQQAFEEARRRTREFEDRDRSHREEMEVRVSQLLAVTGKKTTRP

inhibition, inactive:
Cc1cc(F)ccc1NC(=O)C(C)n1c2ccccc2c2nc(=O)cc(C)n21 (configuration not stated) 1.5%, O=C(Cc1cccc2ccccc12)NNC(=O)Nc1ccc(Cl)cc1 1.3%, O=C(/C=C/c1ccc2c(c1)OCCO2)c1ccc(O)cc1 -2.3%, COC(=O)Cn1c(=NC(=O)c2cc(OC)c(OC)c(OC)c2)sc2cc(OC)ccc21 -1.4%, Nc1c(Cl)cc(S(N)(=O)=O)cc1S(N)(=O)=O 0%, Cn1nnc(NC(=S)NC(=O)c2ccccc2)n1 10.1%, COC(=O)c1noc(C)c1-c1ccnn1C(=O)c1ccc(Cl)cc1 0%, CCOc1ccc(C(=O)NCCCN2CCCC2=O)cc1 1%, NNC(=O)c1cccc(COCC(F)(F)C(F)F)c1 -0.3%, Cc1ccc2c(CSc3nncs3)cc(=O)oc2c1 3.7%, CCOc1cccc(/C=N/NC(=S)NCCN2CCOCC2)c1O -15.6%, Cc1cccc(N2C(=O)c3cccnc3C2=O)c1 -2.4%, CSc1nc(-c2ccco2)nn1C(=O)c1ccccc1Cl -3.7%, Fc1cc(F)c2nc(Nc3nc4c(F)cccc4s3)sc2c1 0.3%, CCOC(=O)Cc1csc(NC(=O)COc2ccc3c(C)cc(=O)oc3c2)n1 1.8%, CCn1c(NC(=O)c2ccccc2)c(-c2cccs2)c(=O)c2ccccc21 -4.7%, CN(C)S(=O)(=O)c1ccc(Cl)c(NC(=O)COC(=O)CC(NC(N)=O)c2ccc(Cl)cc2)c1 (configuration not stated) -1.9%, OC(c1nc2ccccc2[nH]1)C(O)C(O)C(O)c1nc2ccccc2[nH]1 (configuration not stated) -0.4%, NNC(=O)c1oc2nc(-c3ccccc3)cc(-c3ccco3)c2c1N -57.1%, CCOC(=O)c1ccc(N=C2SC(C(=O)NC)CC(=O)N2CCc2ccccc2)cc1 (configuration not stated) -3%, COc1ccc2oc(=O)c(C(=O)N3CCCC3)cc2c1 2%, COc1ccc(C(=O)C2CCCN(C(=O)c3cnsn3)C2)c(C)c1 (configuration not stated) -0.7%, CCN(CC)CCn1c2ccc(Cl)cc2c2nc(C)sc21 0.5%, Cc1nc(C(=O)Nc2ccc(Cl)cc2)sc1C1(C)CC(c2ccccc2)=NO1 (configuration not stated) 1.9%, Cc1ccc(-c2nc3ccccc3[nH]c2=O)cc1 1.4%, COc1ccc2[nH]c(=S)cc(C)c2c1 30.9%, N=c1oc2ccccc2cc1C(=O)N/N=C/c1ccccc1 -2.3%, C/C(=N/OC(=O)c1c(-c2c(F)cccc2Cl)noc1C)c1cnccn1 -0.3%, COc1ccc2cc1Oc1ccc(cc1)C[C@H]1c3cc(c(OC)cc3CCN1C)Oc1c(O)c(OC)cc3c1[C@H](C2)N(C)CC3 1.7%, CCOc1ccc(/C=N/NC(=O)CSc2ccccn2)cc1O 2.9%, NC(=O)COc1ccc2c3c(c(=O)oc2c1)CCCCC3 1.7%, COC(=O)c1cc(NC(=O)c2ccco2)ccc1N1CCOCC1 0.9%, O=C(NNc1cc(Cl)cc(Cl)c1)c1c(F)cccc1Cl 0.6%, COc1ccc(Nc2cc(=O)n(-c3ccccc3)c3c2c(=O)n(C)c(=O)n3C)cc1 -0.7%, O=C1[C@@H]2C(c3cccnc3)=NO[C@@H]2C(=O)N1c1ccc(Cl)cc1Cl 9%, N/C(=N\OC(=O)Nc1ccccc1)c1ccno1 0.1%, CC(C)c1c(O)nc(SCCOc2ccc(Cl)cc2)[nH]c1=O 0.6%, CCN1C(=O)/C(=C\N2CCN(c3ccccc3)CC2)SC1=S -0.2%, COCCNC(=S)N1CCN(C)CC1 0.5%, NC(=O)C1(C(N)=O)OC1c1ccc(Cl)cc1Cl (configuration not stated) 0.4%, CCOC(=O)N1CCN(C(=O)c2cc3c(ccc4ccccc43)oc2=O)CC1 2.5%, Cc1noc(C)c1-c1nc(CSc2ccc(Cl)cc2)no1 0.4%, COC(=O)Cc1cc(=O)oc2c(C)c(O)ccc12 19.3%, CC(=O)Oc1ccc(NC(=O)CCC2CCCCC2)c(C(=O)O)c1 -13.2%, C#CCOCCOCCOCCNc1nc(N2CCN(C(=O)[C@H](CCC(=O)O)n3cc(C(N)CO)nn3)CC2)nc(N2CCN(C(=O)[C@H](CCCCN)n3cc(C(N)[C@H](C)CC)nn3)CC2)n1 (some centres not stated) 0.2%, COc1ccc(CNC(=O)C(Cc2ccccc2)n2cccc2)cc1 (configuration not stated) 1.1%, O=C(Nc1ccc(Cl)cc1)Nc1ccc(C(=O)N2CCOCC2)cc1 -0.4%, Fc1cccc(Cl)c1CSc1ccc(-c2ccco2)nn1 40.3%, NCCCCCC(=O)N/N=C/c1ccc2nccnc2c1 0.4%, O=C(CSc1ccc(-c2ccco2)nn1)NCc1ccc2c(c1)OCO2 16.4%, O=C(NC(c1ccccc1)c1ccccc1)N1CCN(CCO)CC1 -1.2%, CCn1c(=N)c(S(=O)(=O)c2ccc(F)cc2)cc2c(=O)n3ccccc3nc21 10.5%, S=C(c1ccc(-c2ccccc2)o1)N1CCCCC1 21%, CSc1nnc(-c2ccncc2)n1CCCN1CCCC1=O -5.5%, COc1ccc(Cl)cc1C(=O)NNC(=O)c1nc2nc(C)cc(C)n2n1 -0.8%, CCC(=O)/C=C1\Sc2ccccc2N1CC 1.3%, CCn1c(=N)c(C(=O)NCCCOC)cc2c(=O)n3cccc(C)c3nc21 19.3%, N#CC1=C(N)N(c2ccccc2)C2=C(C(=O)CCC2)C1c1ccccc1 (configuration not stated) 6.6%, Cc1ccc(S(=O)(=O)N(C)C)cc1NC(=O)COC(=O)C1COc2ccccc2O1 (configuration not stated) -0.2%, CCCN(CCC)S(=O)(=O)c1ccc(C(=O)N2CC3CCC(CC3)C2)cc1 -0.8%, O=C(CCN1c2ccccc2Sc2ccccc21)Nc1ccccc1 0.8%, Cn1c(C(=O)O)ccc1S(=O)(=O)N(Cc1ccccc1)Cc1ccccc1 0.9%, O=S(=O)(Nc1ccc(OC(F)(F)F)cc1)c1cccc2nonc12 -2.4%, Cc1ccc(S(=O)(=O)c2c(N)n(C)c3nc4ccccc4nc23)cc1 7.1%, Cc1cc(Nc2ccc(Cl)cc2)nc(N2CCOCC2)n1 0.3%, CCCNC(=O)c1c(N)n(-c2ccc(S(N)(=O)=O)cc2)c2nc3ccccc3nc12 33%, O=C(C[n+]1cc(-c2ccc(Cl)c(Cl)c2)n2c1CCC2)c1cccs1 1.5%, Cn1nc(C(F)(F)F)c(-c2ccc(F)cc2)c1NC(=O)CSCC(=O)O 3.4%, CN(C)CCCn1c(N)c(C#N)c2nc(C#N)c(C#N)nc21 42.7%, Cc1ccsc1/C=N/NC(=O)Cc1cc(=O)[nH][nH]1 -1.1%, Fc1ccc(COc2ccc(-c3nnco3)cc2)cc1 -1.3%, CC(/C=C/c1ccco1)=N/NC(=O)C1COc2ccccc2O1 (configuration not stated) 2.3%, CCC(C)(C)NC(=O)C(c1ccc(O)cc1)N(C(=O)Cn1nnc2ccccc21)c1ccc(NC(C)=O)cc1 (configuration not stated) 0.4%, CCc1nc2sc3c(Cl)ncnc3c2c2c1CCCC2 -0.7%, CC(C)(C)c1nnc(NC(=O)C2c3ccccc3Oc3ccccc32)s1 21%, Cc1noc(C)c1COC(=O)COc1ccc(-c2ccccc2)cc1 -2.6%

inhibition, active:
COCC(C)OC(=O)c1c(N)n(CCCN2CCOCC2)c2nc3ccccc3nc12 (configuration not stated) 67.9%, COc1ccc(CCn2c(=N)c(C(=O)NCc3ccco3)cc3c(=O)n4cccc(C)c4nc32)cc1 107%, CNC(=O)c1cc2c(ccc3ccccc32)oc1=N 108%, CCN(CC)S(=O)(=O)c1ccc(N2CCOCC2)c(NC(=O)C2COc3ccccc3O2)c1 (configuration not stated) 84.6%, COCc1cc(=O)oc2cc(NS(=O)(=O)c3ccc(C)cc3)ccc12 58.8%, Cc1cccn2c(=O)c3cc(C#N)c(=O)n(CCCN4CCOCC4)c3nc12 92.6%, CCCc1cc(=O)oc2c(C)c(O)c(CN3CCCCC3)cc12 84.1%, Cc1cccc(N2C(=O)C3C(c4ccccc4)OC4(C(=O)c5ccccc5C4=O)C3C2=O)c1 (configuration not stated) 115%, CCC(=O)Nc1c(S(=O)(=O)c2ccccc2)c2nc3ccccc3nc2n1Cc1ccccc1 78.8%, CCc1cccc2c(C=C(C#N)C#N)cn(CC(=O)N3CCCCC3)c12 91.4%, Cc1ccc(/C=C(\C#N)C(=O)Nc2cccc3ncccc23)o1 125%, CCN1/C(=C/C(=S)Nc2ccccc2)Sc2ccccc21 59.1%, CC(C)(C)OC(=O)c1c(N)n(CCCN2CCCC2=O)c2nc3ccccc3nc12 68.7%, CCOC(=O)c1c(NC(=S)Nc2ccccc2)sc2c1CCN(C)C2 66.5%, COc1cccc(C(=O)c2cc3ccc(O)cc3oc2=O)c1 126%, N#Cc1c(N)n(CCOC(=O)c2ccc(Cl)cc2)c2nc3ccccc3nc12 59%, CCOc1cccc(/C=N/N2C(=O)CSC2=S)c1O 51.1%, N#CC1=C(N)Oc2cc(O)ccc2C1C1CCCCC1 (configuration not stated) 50.9%, CCCn1c(=NC(C)=O)c(C(=O)OCC)cc2c(=O)n3ccccc3nc21 101%, CCCS(=O)(=O)N1CCCC(C(=O)NCc2ccco2)C1 (configuration not stated) 71.8%, CCOC(=O)c1cc2c(=O)n3ccccc3nc2n(CC(C)C)c1=NC(=O)c1c(-c2c(F)cccc2Cl)noc1C 64.1%
